KCNQ1 pot: potentiates or activates the human KCNQ1 potassium channel; P51787; B-score at 10 µM; actives 0.35% (n = 310,000); AID 2648; CHO-K1 KCNQ1, thallium flux FluxOR fluorescence; hits give high values;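 active means fluorescence ratio B-score, a plate-corrected score, at least three library SD, with initial intensity B-score within 5 SD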
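Schedule – 37 °C overnight plating, 90-min dark dye load, 20-min compound pretreatment · System – stable KCNQ1 CHO-K1 line · Probe or stimulus – thallium- and potassium-containing depolarizing buffer · Measured by – kinetic FluxOR fluorescence, 10 s baseline plus 110 s post-stimulus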
KCNQ1 block: human KCNQ1 channel inhibition. P51787. CHO-K1 KCNQ1, FluxOR thallium flux fluorescence; hits give high values. B-score at 10 µM. actives 1.3% (n = 310,000);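 active means compounds whose thallium flux B-score, printed positive for inhibition, exceeds three library SD while starting fluorescence stays within three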;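 further: channel opened by potassium depolarization with thallium stimulus after 20 min compound exposure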
hERG rescue: hERG (human) protection from proarrhythmic block | Q12809 | CHO-hERG, FluxOR thallium flux, dofetilide IC70 present | activation (rescue from dofetilide block), less the hit threshold, % at 10 µM | actives 0.51% (n = 310,000);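 active means activation above the mean of controls blocked by dofetilide plus 5 SD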;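 further: thallium influx through hERG after potassium depolarization seen as dye fluorescence rise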
KCNK3 inh: human KCNK3 channel inhibition, primary screen. O14649. CHO-KCNK3 thallium flux, FluxOR fluorescence; hits give low values. B-score at 10 µM. actives 0.84% (n = 340,000). AID 602410;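 active means B-score under library mean minus 4 SD, starting fluorescence ratio at most library mean plus 5 SD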;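 further: more negative B-score means stronger inhibition of thallium flux through KCNK3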
KCNK9 block: inhibitors of human KCNK9 two-pore domain potassium channel. B-score at 10 µM. HEK293 KCNK9, FluxOR thallium flux fluorescence; hits give low values. AID 488922. actives 1.2% (n = 310,000). Q9NPC2;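 active means ratio B-score over 3 SD below the library mean, with starting fluorescence within 5 SD of its mean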;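 further: negative B-score means less thallium flux so channel inhibition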
Target sequence (Q9NPC2 whole entry, looked up, the tested form may be a part): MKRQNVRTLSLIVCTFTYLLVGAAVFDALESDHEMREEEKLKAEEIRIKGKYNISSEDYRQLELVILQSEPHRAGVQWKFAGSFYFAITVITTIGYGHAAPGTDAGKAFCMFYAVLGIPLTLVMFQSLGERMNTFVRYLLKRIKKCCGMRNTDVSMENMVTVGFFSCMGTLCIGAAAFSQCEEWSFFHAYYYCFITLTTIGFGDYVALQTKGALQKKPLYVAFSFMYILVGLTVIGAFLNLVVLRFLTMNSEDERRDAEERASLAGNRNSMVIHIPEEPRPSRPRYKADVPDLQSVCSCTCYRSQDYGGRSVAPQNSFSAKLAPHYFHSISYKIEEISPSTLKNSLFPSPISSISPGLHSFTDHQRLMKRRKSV
Kir21 block: inhibitors of mouse Kir2.1 inward-rectifier potassium channel | P35561 | HEK293-Kir2.1, FluxOR thallium flux fluorescence; hits give low values | B-score at 10 µM | actives 0.85% (n = 310,000) | AID 1672;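 active means fluorescence ratio B-score at or below minus 3 SD of library scores, with starting-brightness B-score within 2 SD, cut at about -4.2 in these data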;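 further: channel flux triggered by added potassium and thallium sulfate stimulus; B-score of peak minus minimum fluorescence over baseline after thallium stimulus; more negative B-score means stronger Kir2.1 block with less thallium influx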
Target sequence (P35561 whole entry, looked up): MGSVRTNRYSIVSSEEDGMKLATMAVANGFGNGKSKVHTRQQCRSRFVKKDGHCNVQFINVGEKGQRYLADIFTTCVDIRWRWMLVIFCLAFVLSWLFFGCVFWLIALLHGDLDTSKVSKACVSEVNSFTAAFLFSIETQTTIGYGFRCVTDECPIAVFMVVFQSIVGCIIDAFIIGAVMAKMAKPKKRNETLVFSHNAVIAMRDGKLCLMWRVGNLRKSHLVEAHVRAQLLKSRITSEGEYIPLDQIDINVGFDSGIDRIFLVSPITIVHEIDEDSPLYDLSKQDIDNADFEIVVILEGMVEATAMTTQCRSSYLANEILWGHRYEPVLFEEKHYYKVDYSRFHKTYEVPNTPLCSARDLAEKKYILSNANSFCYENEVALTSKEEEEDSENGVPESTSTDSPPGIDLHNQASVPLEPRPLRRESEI
KCNQ1 block val: confirmation of human KCNQ1 potassium channel inhibitors. shares compounds with KCNQ1 block. KCNQ1 cell line, FluxOR thallium flux fluorescence. inhibition, % at 10 µM. actives 93% (n = 1,600). AID 588353;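 active means primary screen active, with duplicate mean exceeding buffer control mean plus 3 SD of buffer wells, cut at about 28% in these data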;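 further: 0% = buffer control ratio and 100% = XE991 inhibitor control ratio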
CHO KCNQ1 ctr: activity in parental CHO cells lacking KCNQ1. AID 588366. parental CHO-K1, FluxOR thallium flux fluorescence ratio; hits give low values; zero means no signal rise above baseline. fluorescence ratio (Tl flux) at 10 µM. actives 21% (n = 1,600). shares compounds with KCNQ1 block;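 active means mean of duplicate thallium-flux fluorescence ratios in parental host cells more than 5 SD below the buffer control mean, cut at about 0.38 in these data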;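 further: ratio is peak minus minimum fluorescence divided by baseline fluorescence; actives read low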
KCNQ1 APC inh: blocks human KCNQ1 current in automated patch clamp; shares compounds with KCNQ1 block; KCNQ1-CHO cells; calls only at 10 µM; actives 20% (n = 490); AID 624120;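 active means KCNQ1 current drop exceeding 3 SD of negative control wells, seen in both duplicate runs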;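 further: steady state current during a 2 s step from -80 to +40 mV; negative values mean current inhibition and positive values mean potentiation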
KCNQ2 spec: selectivity of KCNQ1 inhibitors: inhibition of rat KCNQ2 channel; actives 71% (n = 1,600); KCNQ2 cells, FluxOR thallium flux fluorescence; inhibition, % at 10 µM; shares compounds with KCNQ1 block; AID 651746;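 active means mean percent inhibition of the KCNQ2 thallium signal more than 5 SD above the buffer-only control wells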;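 further: KCNQ2 expressed in CHO cells; 0% = buffer control wells and 100% = XE-991 inhibitor control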
KCNQ1 KCNE1 spec: KCNQ1 inhibitor that also blocks human KCNQ1/KCNE1 channel. shares compounds with KCNQ1 block. KCNQ1/KCNE1 cells, FluxOR thallium flux fluorescence. inhibition, % at 10 µM. actives 77% (n = 1,600);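 active means mean percent inhibition of duplicate wells above the buffer-only control mean plus 3 SD of those controls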;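 further: 0% = buffer only wells and 100% = XE-991 inhibitor control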
Starred values were filed as active, the others as inactive; i = inactive; . = no result shown; + = active, no number. A selection: hits, their analogues and other compounds. The true share with any hit is near 3.7%.

SMILES | KCNQ1 pot | KCNQ1 block | hERG rescue | KCNK3 inh | KCNK9 block | Kir21 block | KCNQ1 block val | CHO KCNQ1 ctr | KCNQ2 spec | KCNQ1 KCNE1 spec | others
Cc1ccc(S(=O)(=O)N2CCN=C2SCc2ccccc2)cc1 | i | i | -5.0 | i | i | -2.01 | . | . | . | .
Clc1cccc(-c2cc3nc4c(c(N5CCOCC5)n3n2)CCCC4)c1 | i | 6* | -5.2 | -9.11* | i | -0.1 | 101.0* | 0.479 | 77.7%* | 117.0%*
S=C(NCCc1cccc(Cl)c1)NCc1ccccc1 | i | 8* | -6.9 | i | i | -3.82 | 66.0* | 0.475 | i | 55.5%*
COc1ccc(NC(=O)c2ccc(S(=O)(=O)N3CC(C)CC(C)C3)cc2)cc1S(N)(=O)=O (stereo not drawn) | . | . | . | i | . | . | . | . | . | .
CCN(c1ccccc1)S(=O)(=O)c1nnc(NC(=O)C(C)(C)C)s1 | i | i | -6.9 | i | i | 1.18 | . | . | . | .
Cc1ccc(O)c(C(CC(=O)NCc2ccco2)c2ccccc2)c1 (stereo not drawn) | i | i | -3.4 | i | i | -2.61 | . | . | . | .
O=C(Nc1nc2ccccc2[nH]1)c1ccc(Cl)c(S(=O)(=O)N2CCCC2)c1 | i | 11* | -9.1 | i | i | -0.25 | 0.0 | 0.502 | i | 35.5%*
COc1cccc(CC(=O)NN2C(=O)NC3(CCCCC3)C2=O)c1 | . | . | . | i | . | . | . | . | . | .
CCc1ccc(NC(=O)c2cnc(N3CCN(c4ccccn4)CC3)c3ccccc23)cc1 | i | 8* | -27.1 | i | i | 0.55 | 89.0* | 0.374* | 104.0%* | 141.0%*
COC(=O)c1c(NC(=O)CCc2ccc(C)o2)sc(C)c1C | i | i | -12.1 | i | i | -0.49 | . | . | . | .
CCN(Cc1ccc(OC)c(F)c1)C(=O)CCl | i | i | -14.5 | i | i | 0.17 | . | . | . | .
S=C(NCc1ccccc1)Nc1ccc(Oc2ccccc2)cc1 | i | 7* | -3.7 | i | i | -0.1 | 94.5* | 0.434 | 73.7%* | 49.0%* | KCNQ1 APC inh=i
Cc1c(Cl)cccc1NC(=S)NCCc1ccc(Cl)cc1 | i | 15* | -8.5 | i | i | -1.94 | 73.0* | 0.556 | 79.0%* | 51.0%*
CSc1ccc(Cl)c(C(=O)NNC(=O)c2cccs2)c1 | . | . | . | i | . | . | . | . | . | .
COc1ccc(-c2csc3ncnc(N4CCN(c5ccccc5O)CC4)c23)cc1 | i | 8* | -9.3 | i | i | 2.79 | 0.0 | 0.41 | 110.3%* | i
Fc1ccc(CN2CCC(Cc3ccccc3)CC2)cc1F | i | i | -8.7 | i | i | -1.48 | . | . | . | .
O=C1c2ccc(Br)cc2C(=O)N1c1ccc(Cc2ccncc2)cc1 | i | 15* | -9.9 | i | i | -1.31 | 140.0* | 0.497 | 99.3%* | 127.5%* | KCNQ1 APC inh=i
C=CCc1ccc(OCC(O)CN2CCC(Cc3ccccc3)CC2)c(OC)c1 (stereo not drawn) | i | i | -19.6 | i | i | -2.93 | . | . | . | .
NC(=S)NN=C(c1ccc(Br)cc1)C1CC1 | . | . | . | i | . | . | . | . | . | .
CC(=O)c1cccc(NC(=O)COC(=O)c2ccc3c(c2)OCO3)c1 | . | . | . | i | . | . | . | . | . | .
O=c1c2c(nc3n1CCCCC3)-c1ccccc1CC21CCCCC1 | i | 7* | -6.1 | i | i | -1.11 | 104.0* | 0.482 | 105.7%* | 88.0%* | KCNQ1 APC inh=i
CC(=O)c1c(C)n(CC(=O)NCc2ccco2)c2ccccc12 | i | 10* | -13.9 | i | i | -3.28 | 33.0* | 0.538 | i | 50.0%*
Cn1nccc1C(=O)NC1CC(C)(C)Cc2c1cnn2-c1ccc(F)cc1 (stereo not drawn) | i | 6* | -6.8 | i | i | -0.08 | 0.0 | 0.55 | i | i
CC1CN(c2nc3ccccc3nc2SCC(=O)Nc2cccc(C(F)(F)F)c2)CC(C)O1 (stereo not drawn) | i | 10* | -5.1 | -14.8* | i | -1.32 | 119.5* | 0.399 | 126.0%* | 171.0%* | KCNQ1 APC inh=i
COC(=O)c1c(C)oc2ccc(N(C(=O)c3ccncc3)S(=O)(=O)c3ccc4ccccc4c3)cc12 | i | 8* | -9.5 | i | i | 0.32 | 136.5* | 0.402 | 110.0%* | 140.0%*
SMILES | KCNQ1 pot | KCNQ1 block | hERG rescue | KCNK3 inh | KCNK9 block | Kir21 block | KCNQ1 block val | CHO KCNQ1 ctr | KCNQ2 spec | KCNQ1 KCNE1 spec | others
COc1ccc(-c2cn(CCO)c(CCN)n2)cc1 | . | . | . | i | . | . | . | . | . | .
Cc1cccc(NC(=O)CSc2nc3ccccc3nc2N2CCCCC2)c1 | i | 8* | -3.6 | i | i | 0.13 | 84.0* | 0.469 | 107.0%* | 121.5%*
CN1CCN(S(=O)(=O)c2ccc3c(c2)NC(=O)CS3)CC1 | i | i | -0.7 | i | i | -1.79 | . | . | . | .
COc1cc(/C=C/c2nnc3c4ccccc4ncn23)cc(OC)c1OC | i | 6* | -5.3 | i | i | -0.88 | 44.0* | 0.539 | 59.7%* | 34.0%*
COc1cc2ncc(S(=O)(=O)c3ccccc3)c(N3CCCC(C)C3)c2cc1OC (stereo not drawn) | i | 11* | -22.4 | i | i | -2.4 | 151.5* | 0.276* | 164.0%* | +
Cc1csc(NC(=O)CN2C(=O)COc3ccc(Cl)cc32)n1 | i | i | -1.6 | i | i | 0.79 | . | . | . | .
O=C(Nc1cccc(F)c1)N1CC=C(c2ccc(Cl)cc2)CC1 | i | 13* | -11.3 | i | i | -0.18 | 131.5* | 0.439 | 102.7%* | 168.5%* | KCNQ1 APC inh=i
CN(C)/C=C/C(=O)c1ccc(F)cc1F | i | i | -0.3 | i | i | -0.76 | . | . | . | .
CN(C)CC/C=C1/c2ccccc2Sc2c(O)cc(Cl)cc21 | i | i | -15.5 | i | i | -1.85 | . | . | . | .
Clc1ccc2[nH]c3c(NCC4CCCO4)ncnc3c2c1 (stereo not drawn) | i | 8* | -29.1 | . | i | 1.02 | 106.0* | 0.487 | 89.7%* | i | KCNQ1 APC inh=+
Cc1ccc(N/C(N)=N/c2nc3c(c(=O)[nH]2)CCCC3)c(C)c1 | i | i | 0.9 | i | i | -0.18 | . | . | . | .

Screening data: PubChem BioAssay, Johns Hopkins Ion Channel Center
